# Laboratory results: paper PMC4706799 (Cancer prevention research (Philadelphia, Pa.), 2015)
# Values joined by “and” are separate entries in the source; they are usually repeats but may differ in a detail not shown here. Equal values may be shown once.
# Key:
# MSK cell line = assay: Annexin V-PE staining for apoptosis, MSK; type: cell-based; conditions: 24 h treatment
# Summary of the method: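 MSK-Leuk1 premalignant cells, grown in keratinocyte basal medium, were seeded in 6-cm plates to 40–50% confluency. They were treated for 24 h with test compound at doses chosen per cell line (DMSO stock diluted in RPMI, final DMSO <0.1%). Cells were trypsinized, washed in cold PBS, stained with annexin V-PE plus 7-AAD for 15 min at room temperature, and read by flow cytometry. Three independent experiments; mean ± SD; paired two-tailed t-test versus untreated control.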
# Mcl-1 = assay: Western blot, Mcl-1 expression; type: cell-based; conditions: Tu212 and Tu686, 24 h
# Summary of the method: (§1)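 Tu212 and Tu686 cells were treated with test compound at indicated doses for 24 h. Whole-cell lysates were immunoblotted for Bcl-2 family proteins (Bcl-2, Bcl-xL, Mcl-1, Bid, Bim, PUMA, NOXA), using 20 µg protein per lane on 8–12% SDS-PAGE and PVDF transfer. β-Actin or GAPDH served as loading control; detection was by enhanced chemiluminescence.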
# FOXO1 and 3 = assay: Western blot, FOXO phosphorylation; type: cell-based; conditions: Tu686 cells, multiple sites
# Summary of the method: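 Tu686 cells were exposed to test compound, and whole-cell lysates were probed by Western blot for phospho-FOXO1a and phospho-FOXO3a. Equal protein (20 µg) was separated on 8–12% SDS-PAGE and blotted to PVDF, with β-actin or GAPDH as loading control and enhanced chemiluminescence detection. Blots shown represent three independent experiments.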
# Tu177 = assay: SRB growth inhibition assay, Tu177; type: cell-based
# Summary of the method: (§2)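 SCCHN lines were kept in DMEM/F12 (1:1) with 10% heat-inactivated FBS at 37 °C and 5% CO2; MSK-Leuk1 was kept in keratinocyte basal medium. Cells were seeded in 96-well plates, incubated overnight, then exposed for 72 h to a range of test-compound concentrations (DMSO stock diluted in RPMI, final DMSO <0.1%). Growth inhibition was read by sulforhodamine B staining, and IC50 was calculated by software.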
# Bcl-xL = assay: Western blot, Bcl-xL expression; type: cell-based; conditions: Tu212 and Tu686, 24 h
# Summary of the method: as §1
# 886LN = assay: SRB growth inhibition assay, 886LN; type: cell-based; conditions: 72 h
# Summary of the method: as §2
# SQCCY1 = assay: SRB growth inhibition assay, SQCCY1; type: cell-based
# Summary of the method: as §2
# Tu686 SCCHN xenografts = assay: Nude mouse xenograft model; type: in vivo, nude mice; conditions: for effect on tumor volume: 50 mg/kg i.p., once/day, five days/week, 17 days
# [1] = Pharmacokinetic study, plasma LC/MS/MS; type: in vivo, A/J mice
# JHU022 = assay: SRB growth inhibition assay, JHU022; type: cell-based
# Summary of the method: as §2
# EGFR mRNA = assay: Real-time qPCR, EGFR mRNA; type: cell-based; conditions: Tu212 and Tu686
# UM-22B = assay: SRB growth inhibition assay, UM-22B; type: cell-based; conditions: 72 h
# Summary of the method: as §2
# Tu686 = assay: SRB growth inhibition assay, Tu686; type: cell-based
# Summary of the method: as §2
# Bim = assay: Western blot, Bim expression; type: cell-based; conditions: Tu212 and Tu686, 24 h
# Summary of the method: as §1
# Bid = assay: Western blot, Bid expression; type: cell-based; conditions: Tu212 and Tu686, 24 h
# Summary of the method: as §1
# PCI-13 = assay: SRB growth inhibition assay, PCI-13; type: cell-based
# Summary of the method: as §2
# SCCHN cell lines = assay: Annexin V-PE staining for apoptosis; type: cell-based; conditions: for concentration sufficient to induce ~80% apoptosis: by 48 h, annexin V-PE
# PARP = assay: Western blot for PARP cleavage; type: cell-based; conditions: Tu212, Tu686, MSK-LEUK1, 24 h
# Summary of the method: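 Tu212, Tu686 and MSK-Leuk1 cells were treated with test compound at indicated doses for 24 h. Whole-cell lysates (20 µg protein) were run on 8–12% SDS-PAGE and transferred to PVDF. Blots were probed with a PARP antibody recognising both full-length and cleaved forms, with β-actin or GAPDH as loading control, and detected by enhanced chemiluminescence.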
# AKT mRNA = assay: Real-time qPCR, AKT mRNA; type: cell-based; conditions: Tu212 and Tu686
# cytochrome c = assay: Cytochrome c release in the cytoplasm; type: cell-based; conditions: Tu212 cells
# Summary of the method: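 Tu212 cells were treated with test compound. Cytosolic and mitochondrial fractions were separated and immunoblotted for cytochrome c, with ERK as cytoplasmic control and Cox4 as mitochondrial control. Equal protein (20 µg) was run on 8–12% SDS-PAGE, transferred to PVDF and detected by enhanced chemiluminescence. Blots shown represent three independent experiments.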
# MSK-Leuk1 = assay: SRB growth inhibition assay, MSK-Leuk1; type: cell-based; conditions: 72 h
# Summary of the method: as §2
# AKT = assay: Western blot, pAKT and AKT; type: cell-based; conditions: Tu212, Tu686, MSK-LEUK1
# [2] = system: mTOR pathway (S6 and 4EBP1); assay: Western blot, mTOR pathway readouts; type: cell-based; conditions: Tu212, Tu686, MSK-LEUK1
# Summary of the method: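 Tu212, Tu686 and MSK-Leuk1 cells were treated with different doses of test compound. Whole-cell lysates (20 µg protein, 8–12% SDS-PAGE, PVDF) were immunoblotted for p-mTOR, p-S6, S6, p-4EBP1 and 4EBP1, with β-actin or GAPDH loading control and chemiluminescent detection. Blots shown represent three independent experiments.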
# Bcl-2 mRNA = assay: Real-time qPCR, Bcl-2 mRNA; type: cell-based; conditions: Tu212 and Tu686
# Summary of the method: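 Tu212 and Tu686 cells were treated with test compound at 1 µM and 2 µM (T1) or 2 µM and 3 µM (T2), respectively. Total RNA was column-extracted, and 2 µg was reverse transcribed to cDNA. Bcl-2 mRNA was quantified by SYBR Green real-time qPCR and compared with the corresponding untreated control.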
# EGFR = assay: Western blot, pEGFR and EGFR; type: cell-based; conditions: Tu212, Tu686, MSK-LEUK1
# Tu212 = assay: SRB growth inhibition assay, Tu212; type: cell-based
# Summary of the method: as §2
# Bcl-2 = assay: Western blot, Bcl-2 expression; type: cell-based; conditions: Tu212 and Tu686, 24 h
# Summary of the method: as §1
# [3] = Body weight and organ toxicity in xenograft study; type: in vivo; conditions: 50 mg/kg i.p., 17 days
# [4] = cited from earlier work
# [5] = cited from earlier work; remark: listed apart in the source
# [6] = cited from earlier work; remark: listed apart in the source
# [7] = system: premalignant (MSK-LEUK1) and malignant SCCHN cell lines; assay: SRB growth inhibition assay, cell line panel; type: cell-based; conditions: 72 h, read-out: IC50 values, range over the cell lines
# Summary of the method: as §2
# [8] = female, A/J, mouse, plasma, po, 200 mg/kg
compound,measurement,setting,value
COc1cc(/C=C/C(=O)/C=C/c2cc(OC)c(O)c(OC)c2)cc(OC)c1O [FLLL12],apoptosis,MSK cell line,more than 80%
same,expression of Mcl-1,Mcl-1,remained mostly unchanged
same,phosphorylation of FOXO1 and 3,FOXO1 and 3,strongly inhibited the phosphorylation
same,IC50,"Tu177; Tu177, 72 h, SRB assay",0.45 µM
same,expression of Bcl-xL,Bcl-xL,remained mostly unchanged
same,IC50,"886LN; 886LN, SRB assay",0.72 µM
same,IC50,"SQCCY1; SQCCY1, 72 h, SRB assay",1.55 µM
same,effect on tumor volume,Tu686 SCCHN xenografts,significantly reduced tumor volume
same,AUC (0-∞),[1]; 200 mg/kg oral,418.5 ng·h/mL
same,"AUC, fold greater than curcumin",[1]; 200 mg/kg oral,3–4 fold
same,"Cmax, fold greater than curcumin",[1]; 200 mg/kg oral,4.3 fold and ~ 4.0 fold and 3–4 fold
same,terminal elimination half-life (t½),[1]; 200 mg/kg oral,4.8 h
same,Tmax,"[1]; 200 mg/kg oral, DMSO/0.5% CMC, plasma",0.5 h
same,Cmax,"[1]; 200 mg/kg oral, plasma",241.5 ng/mL
same,IC50,"JHU022; JHU022, 72 h, SRB assay",0.77 µM
same,mRNA expression of EGFR,EGFR mRNA,strongly inhibited the mRNA expression
same,IC50,"UM-22B; UM-22B, SRB assay",0.57 µM
same,IC50,"Tu686; Tu686, 72 h, SRB assay",0.68 µM
same,expression of Bim,Bim,increased
same,expression of Bid (full length),Bid,inhibited
same,IC50,"PCI-13; PCI-13, 72 h, SRB assay",0.35 µM
same,fold more potent than curcumin in inducing apoptosis,SCCHN cell lines; SCCHN cell lines,5–10 fold
same,concentration sufficient to induce ~80% apoptosis,SCCHN cell lines,1 to 3 µM
same,cleavage of PARP,PARP,markedly induced the cleavage of PARP
same,mRNA expression of AKT,AKT mRNA,strongly inhibited the mRNA expression
same,release of cytochrome c in the cytoplasm,cytochrome c,caused release of cytochrome c
same,IC50,"MSK-Leuk1; MSK-Leuk1 (premalignant), SRB assay",0.35 µM
same,phosphorylation of AKT,AKT,inhibited the phosphorylation
same,total AKT protein,AKT,inhibited
same,phosphorylation of S6 and 4EBP1,[2],strongly inhibited phosphorylation
same,expression of Bcl-2 mRNA,Bcl-2 mRNA,increased rather than decreased
same,phosphorylation of EGFR,EGFR,inhibited the phosphorylation
same,total EGFR protein,EGFR,inhibited
same,IC50,"Tu212; Tu212, 72 h, SRB assay",0.46 µM
same,expression of Bcl-2 protein,Bcl-2,inhibited
same,"toxicity (H&E of major organs, body weight)",[3],without inducing any notable toxicity
O=C1/C(=C/c2ccccn2)CNC/C1=C\c1ccccn1 [compound 31],fold better anti-cancer efficacy than natural curcumin in vitro,[4],~ 10 fold
O=C1/C(=C/c2ccccc2F)CNC/C1=C\c1ccccc1F [EF24],fold better anti-cancer efficacy than natural curcumin in vitro,[4],~ 10 fold
COc1cc(/C=C/C(=O)C(=Cc2ccc(F)c(F)c2)C(=O)/C=C/c2ccc(O)c(OC)c2)ccc1O [CDF],"accumulation in pancreatic tissue, fold higher than curcumin",[5],10.6 fold
same,"systemic drug level, fold greater than curcumin",[5],2.7 fold
CN1C/C(=C\c2ccccn2)C(=O)/C(=C/c2ccccn2)C1 [UBS109],fold better anti-cancer efficacy than natural curcumin in vitro,[4],~ 10 fold
"COc1cc(/C=C/C(=O)CC(=O)/C=C/c2ccc(O)c(OC)c2)ccc1O [curcumin, reference compound]",IC50,Tu177; 72 h,5.25 µM
same,IC50,886LN,17.4 µM
same,IC50,SQCCY1; 72 h,12.6 µM
same,oral bioavailability,[6],~ 1%
same,effect on tumor volume,Tu686 SCCHN xenografts,had no effect
same,efficacy in xenograft study,"Tu686 SCCHN xenografts; 150 mg/kg, earlier study, data not shown",did not find any efficacy
same,AUC(0-inf),[1]; [8],131 ng·h/mL
same,Cmax,[1]; [8],55.6 ng/mL
same,Tmax,[1]; [8],0.25 h
same,half-life,[1]; [8],7.7 h
same,IC50,JHU022; 72 h,4.53 µM
same,mRNA expression of EGFR,EGFR mRNA,strongly inhibited the mRNA expression
same,IC50,UM-22B,7.76 µM
same,IC50,"Tu686; Tu 686, 72 h",6.7 µM
same,IC50,PCI-13; 72 h,5.73 µM
same,concentration sufficient to induce ~80% apoptosis,SCCHN cell lines,10 to 15 µM
same,mRNA expression of AKT,AKT mRNA,strongly inhibited the mRNA expression
same,IC50,MSK-Leuk1,6.81 µM
same,phosphorylation of AKT,AKT,inhibited the phosphorylation
same,total AKT protein,AKT,inhibited
same,phosphorylation of EGFR,EGFR,inhibited the phosphorylation
same,total EGFR protein,EGFR,inhibited
same,IC50,[7],4.53 to 17.4 µM
same,IC50,"Tu212; TU212, 72 h",6.97 µM
